Measurements as given in ChEMBL document CHEMBL1155847, “Novel indoline-based acyl-CoA:cholesterol acyltransferase inhibitor with antiperoxidative activity: improvement of physicochemical properties and biological activities by introduction of carboxylic acid” (J Med Chem, 2008).
Converted amounts (≈) assume the structure as drawn. The source made the active and inactive calls. The rule behind the calls is not given here.

Legend:
[1] = target: T1, Sterol O-acyltransferase 1 (Homo sapiens, UniProt P35610); assay: Inhibition of ACAT-mediated esterified cholesterol accumulation in human THP1 cells exposed to acetyl-LDL during differentiation assessed as effect on foam cell formation; format: cell-based, THP-1
T1 sequence (P35610 whole entry): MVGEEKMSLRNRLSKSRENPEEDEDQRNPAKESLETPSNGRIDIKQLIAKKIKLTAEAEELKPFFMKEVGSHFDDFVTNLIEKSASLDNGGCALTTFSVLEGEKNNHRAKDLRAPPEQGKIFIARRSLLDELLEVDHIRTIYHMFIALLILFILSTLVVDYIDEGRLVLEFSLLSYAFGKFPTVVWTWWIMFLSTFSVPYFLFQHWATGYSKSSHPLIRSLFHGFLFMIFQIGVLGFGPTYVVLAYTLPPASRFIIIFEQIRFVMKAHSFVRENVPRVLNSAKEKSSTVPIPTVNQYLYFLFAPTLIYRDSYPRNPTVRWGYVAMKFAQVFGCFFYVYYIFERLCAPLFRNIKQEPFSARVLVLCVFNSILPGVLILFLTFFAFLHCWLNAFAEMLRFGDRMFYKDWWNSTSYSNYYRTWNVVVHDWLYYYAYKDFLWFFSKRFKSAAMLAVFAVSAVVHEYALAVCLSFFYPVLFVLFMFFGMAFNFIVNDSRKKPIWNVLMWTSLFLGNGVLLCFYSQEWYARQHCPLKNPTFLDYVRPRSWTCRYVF

[2] = target: T2, Acyl-CoA:cholesterol acyltransferase (Oryctolagus cuniculus, UniProt Q95214); assay: Inhibition of normocholesterolemic rabbit liver ACAT
T2 sequence (Q95214 whole entry): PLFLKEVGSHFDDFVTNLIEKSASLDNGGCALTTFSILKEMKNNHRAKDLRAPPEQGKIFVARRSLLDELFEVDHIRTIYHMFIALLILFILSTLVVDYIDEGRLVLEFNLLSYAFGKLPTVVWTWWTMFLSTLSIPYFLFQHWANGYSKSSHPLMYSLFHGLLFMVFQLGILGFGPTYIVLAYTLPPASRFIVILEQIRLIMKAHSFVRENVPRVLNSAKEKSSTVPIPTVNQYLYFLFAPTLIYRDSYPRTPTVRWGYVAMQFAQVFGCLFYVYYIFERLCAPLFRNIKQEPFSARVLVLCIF
Summary of the method: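 Liver from normocholesterolemic male Japanese White rabbits homogenized in sucrose/phosphate/EDTA/dithioerythritol buffer pH 7.4. Microsomes collected by 12000g then 105000g spins. Then 30 nmol [1-¹⁴C]oleoyl-CoA added, 20 min at 37 °C. Cholesteryl ester extracted and separated by TLC.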

Brain = assay: Antiperoxidative activity in Sprague-Dawley rat brain assessed as inhibition of malonaldehyde level; format: functional, tissue-based
Summary of the method: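 Cerebral cortex from male SD rats (6 weeks) homogenized in ice-cold 50 mM PBS pH 7.4, spun 1300g. Supernatant incubated 37 °C, 30 min with vehicle or compound. Stopped with 20% TCA; thiobarbituric acid reaction at 100 °C, 15 min; MDA read at 532 nm, less pre-assay MDA. Duplicate assay, n = 2.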

[3] = AUC in Sprague-Dawley rat at 10 mg/kg, po; format: ADME, organism-based; set-up: dose 10 mg/kg, route oral; details: plasma
Summary of the method: (§1)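 Male SD rats, 6-7 weeks, fasted overnight, n = 3; single oral 10 mg/kg dose suspended in 5% arabic gum. Jugular-vein heparinized blood at 0.5, 1, 3, 5, 8, 24 h; plasma free-form compound by HPLC. AUC taken over 24 h.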

[4] = Inhibition of lipid peroxidation in genetically hypercholesterolemic KHC rabbit serum assessed as malonaldehyde level after 4 hrs; format: functional, cell-free; details: Oryctolagus cuniculus
Summary of the method: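 Heparinized ear-artery plasma from KHC rabbits (2.4-2.7 kg) incubated with CuSO₄ 2 mM at 37 °C for 4 h with vehicle or compound. Lipid peroxide measured as MDA by kit. IC50 from duplicate tubes; n = 2.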

Plasma = assay: Inhibition of LDL oxidation in genetically hypercholesterolemic KHC rabbit plasma assessed as malonaldehyde level after 1 hr; format: functional, cell-free; details: Oryctolagus cuniculus
Summary of the method: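 LDL fraction isolated from plasma of male KHC rabbits and oxidized with CuSO₄ 5 µM at 37 °C for 1 h with vehicle or compound. Oxidation read as MDA. IC50 from duplicate tubes per concentration; n = 4.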

[5] = Distribution coefficient, log D at pH 7.0; format: physicochemical; details: octanol/water
Summary of the method: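 5 mg of compound in 5 mL octanol shaken 30 min at room temperature with 5 mL 1/15 M potassium phosphate buffer pH 7.0, then centrifuged. Both phases quantified by HPLC. log D taken as log of the octanol/buffer concentration ratio.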

[6] = Solubility in water at pH 7.0; format: physicochemical
Summary of the method: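 6 mg of compound shaken 30 min at room temperature in 3 mL 1/15 M potassium phosphate buffer pH 7.0, centrifuged and filtered (0.45 µm). Filtrate concentration by HPLC.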

[7] = target: Phosphatidylcholine-sterol acyltransferase (Rattus norvegicus) (UniProt P18424); assay: Inhibition of rat LCAT up to 10 uM
[8] = Cmax in Sprague-Dawley rat at 10 mg/kg, po; format: ADME, organism-based; set-up: dose 10 mg/kg, route oral; details: in vivo; summary of the method: as §1
[9] = Cmax in Japanese white rabbit at 10 mg/kg, po; format: ADME, organism-based, Oryctolagus cuniculus; set-up: dose 10 mg/kg, route oral; details: in vivo
Summary of the method: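 Oral 10 mg/kg in 5% arabic gum to male Japanese white rabbits (2.7-3.0 kg, n = 4). Ear-vein heparinized blood at 0.25, 0.5, 1, 2, 3, 5, 8, 24 h. Free-form concentration in plasma by HPLC.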

[10] = Cmax in Beagle dog at 10 mg/kg, po; format: ADME, organism-based, Canis lupus familiaris; set-up: dose 10 mg/kg, route oral; details: in vivo
Summary of the method: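 Male beagles (9.0-11.6 kg, n = 4) dosed orally at 10 mg/kg as a 5% arabic gum suspension. Heparinized jugular-vein blood at 0.25, 0.5, 1, 2, 3, 5, 8, 12 h. Plasma free-form drug measured by HPLC.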

Rattus norvegicus [11] = assay: Hypolipidemic effect in high-cholesterol diet fed Wistar rat assessed as LDL/VLDL cholesterol level at 3 mg/kg/day, po for 3 days; format: functional
Summary of the method: (§2)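 Male Wistar rats, 8-9 weeks, on a diet of 1% cholesterol, 0.5% cholic acid and 10% coconut oil for 3 days; dosed orally once daily in 5% arabic gum, or vehicle (n = 5/group). Fasted 5 h after the last dose; abdominal-aorta blood under pentobarbital. Serum total and HDL cholesterol measured enzymatically.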

Rattus norvegicus [12] = assay: Hypolipidemic effect in high-cholesterol diet fed Wistar rat assessed as HDL cholesterol level at 3 mg/kg/day, po for 3 days; format: functional; summary of the method: as §2
Oryctolagus cuniculus [13] = assay: Hypolipidemic effect in high-cholesterol diet fed Japanese white rabbit assessed as LDL/VLDL cholesterol level at 1 mg/kg/day, po for 7 days; format: functional
Summary of the method: (§3)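 Male Japanese white rabbits (2.5-3.0 kg) fed 1% cholesterol diet for 7 days with once-daily oral dosing in 5% arabic gum, or vehicle (n = 5/group). Fasted overnight after the final dose; ear-artery blood. Serum total and HDL cholesterol by enzymatic kit.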

Oryctolagus cuniculus [14] = assay: Hypolipidemic effect in high-cholesterol diet fed Japanese white rabbit assessed as HDL cholesterol level at 1 mg/kg/day, po for 7 days; format: functional; summary of the method: as §3
Canis familiaris [15] = assay: Hypolipidemic effect in Western diet fed Beagle dog assessed as LDL/VLDL cholesterol level at 3 mg/kg/day, po for 7 days; format: functional, Canis lupus familiaris
Summary of the method: (§4)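 Male beagles (8.8-12.0 kg) fed a Western diet (meat, eggs, butter) for 7 days with once-daily oral dosing in 5% arabic gum, or vehicle (n = 3/group). […] blood 24 h after the last dose. Serum total and HDL cholesterol measured enzymatically.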

Canis familiaris [16] = assay: Hypolipidemic effect in Western diet fed Beagle dog assessed as HDL:HDL cholesterol level at 3 mg/kg/day, po for 7 days; format: functional, Canis lupus familiaris; summary of the method: as §4
Syrian golden hamster [17] = assay: Hypolipidemic effect in regular diet fed Syrian hamster assessed as LDL/VLDL cholesterol level at 3 mg/kg/day, po for 3 weeks; format: functional, Mesocricetus auratus
Summary of the method: (§5)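 Male Syrian hamsters, 9 weeks, regular diet for 3 weeks with once-daily oral dosing in 5% arabic gum, or vehicle (n = 5/group). Abdominal-aorta blood 24 h after the last dose, under pentobarbital. Serum total and HDL cholesterol by enzymatic kit.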

Syrian golden hamster [18] = assay: Hypolipidemic effect in regular diet fed Syrian hamster assessed as HDL:HDL cholesterol level at 3 mg/kg/day, po for 3 weeks; format: functional, Mesocricetus auratus; summary of the method: as §5
[19] = target: T1, Sterol O-acyltransferase 1; assay: Inhibition of ACAT-mediated esterified cholesterol accumulation in human THP1 cells exposed to acetyl-LDL after differentiation assessed as effect on foam cell formation; format: cell-based, THP-1
Summary of the method: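 THP-1 cells first differentiated 3 days in RPMI-1640/10% FBS with PMA 200 nM and 2-mercaptoethanol 50 µM. Then washed and cultured 2 days with 50 µM 2-mercaptoethanol, acetyl-LDL 400 µg/mL from KHC rabbit plasma, and compound. Lipids extracted with hexane/isopropanol; esterified cholesterol = total minus free cholesterol, enzymatic; protein by Lowry. Duplicate assay, n = 4.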

[20] = target: T2, Acyl-CoA:cholesterol acyltransferase; assay: Inhibition of ACAT in microsomes from hyperlipidemic white rabbit macrophages assessed as esterified cholesterol accumulation
Summary of the method: (§6)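 Microsomes (12000g then 105000g spins at 4 °C, sucrose/phosphate/EDTA/dithioerythritol buffer pH 7.4) from hypercholesterolemic rabbit tissues, in 154 mM phosphate pH 7.4 with BSA. Compound preincubated 5 min at 37 °C, then 30 nmol [1-14C]oleoyl-CoA added. Reaction at 37 °C: adrenal 10 min, intestine 7.5 min, liver 20 min, macrophage 30 min. Labelled cholesteryl ester extracted and resolved by TLC. IC50 from duplicate tubes.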

[21] = target: T2, Acyl-CoA:cholesterol acyltransferase; assay: Inhibition of ACAT in hyperlipidemic white rabbit liver microsomes assessed as esterified cholesterol accumulation; set-up: species or system Microsome; summary of the method: as §6
[22] = target: T2, Acyl-CoA:cholesterol acyltransferase; assay: Inhibition of ACAT in hyperlipidemic white rabbit intestine microsomes assessed as esterified cholesterol accumulation; set-up: species or system Microsome; summary of the method: as §6
[23] = target: T2, Acyl-CoA:cholesterol acyltransferase; assay: Inhibition of ACAT in hyperlipidemic white rabbit adrenal microsomes assessed as esterified cholesterol accumulation; set-up: species or system Adrenal gland; summary of the method: as §6
Cavia porcellus = assay: Adrenotoxicity in guinea pig at 100 mg/kg/day administered for 4 days; format: toxicity, organism-based; details: in vivo, 96 h

Sequence of Phosphatidylcholine-sterol acyltransferase (Rattus norvegicus) (P18424 whole entry, looked up): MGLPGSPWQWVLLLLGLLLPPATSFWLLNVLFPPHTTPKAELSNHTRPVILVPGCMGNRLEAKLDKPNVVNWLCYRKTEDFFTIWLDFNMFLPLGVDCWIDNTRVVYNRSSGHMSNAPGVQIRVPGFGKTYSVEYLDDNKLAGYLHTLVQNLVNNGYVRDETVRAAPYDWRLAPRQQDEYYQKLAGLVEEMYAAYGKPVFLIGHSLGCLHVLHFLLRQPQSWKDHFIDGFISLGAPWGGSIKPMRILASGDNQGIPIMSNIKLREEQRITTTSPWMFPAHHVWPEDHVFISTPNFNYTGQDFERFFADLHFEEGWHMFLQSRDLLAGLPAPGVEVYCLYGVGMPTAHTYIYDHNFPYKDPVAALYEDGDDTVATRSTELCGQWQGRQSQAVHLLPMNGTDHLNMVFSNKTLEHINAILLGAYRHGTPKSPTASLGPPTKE

## CCCCCCCCN1CCc2c(C)cc(C)c(NC(=O)C(C)(C)CCC(=O)O)c21
[1]
  IC50: > 10 µM
[2]
  IC50: > 10 µM
Brain
  IC50: 6.6 µM
[3]
  AUC: 5000 ng·h/mL

## CC(C)(Sc1cc(C(C)(C)C)c(O)c(C(C)(C)C)c1)Sc1cc(C(C)(C)C)c(O)c(C(C)(C)C)c1 [PROBUCOL]
[4]
  IC50: 21.6 µM
Plasma
  IC50: 132 µM

## CCCCCCCCN1CCc2c(C)cc(C)c(NC(=O)C(C)(C)C)c21.Cl
[5]
  logD: 6.2
[6]
  solubility: 0.08 µg/mL

## CCCCCCCCN1CCc2c(C)c(CC(=O)O)c(C)c(NC(=O)C(C)(C)C)c21
[7]
  Activity: inactive

## Cc1cc(C)c(NC(=O)C(C)(C)C)c2c1CCN2CCCCCCCCCC(=O)O
[1]
  IC50: > 10 µM
[2]
  IC50: 5.5 µM
Brain
  IC50: 48.3 µM
[3]
  AUC: 100 ng·h/mL

## CCCCCCCCN1CC(CCC(=O)O)c2c(C)cc(C)c(NC(=O)C(C)(C)C)c21 (stereo unspecified)
[1]
  IC50: 3.6 µM
[2]
  IC50: 5 µM
Brain
  IC50: 4.2 µM
[3]
  AUC: 1700 ng·h/mL

## CCCCCCCCN1CCc2c(C)c(Cc3nnn[nH]3)c(C)c(NC(=O)C(C)(C)C)c21
[1]
  IC50: > 10 µM
[5]
  logD: 3.7
[6]
  solubility: 66 µg/mL (≈ 150 µM)
[2]
  IC50: > 10 µM
Brain
  IC50: 1.7 µM
[3]
  AUC: 6600 ng·h/mL

## CCCCCCCCN1CCc2c(C)c(CC(=O)O)c(C)c(NC(=O)C(C)(C)C)c21 [PACTIMIBE]
[8]
  Cmax: 2.2 µM
[9]
  Cmax: 7.2 µM
[10]
  Cmax: 26.8 µM
Rattus norvegicus [11]
  Activity: 9.7 mg/dL
Rattus norvegicus [12]
  Activity: 29.4 mg/dL
Oryctolagus cuniculus [13]
  Activity: 119.5 mg/dL
Oryctolagus cuniculus [14]
  Activity: 15.4 mg/dL
Canis familiaris [15]
  Activity: 31.6 mg/dL
Canis familiaris [16]
  Activity: 141.3 mg/dL
Syrian golden hamster [17]
  Activity: 70.3 mg/dL
Syrian golden hamster [18]
  Activity: 58.3 mg/dL
[1]
  IC50: 1.8 µM
[2]
  IC50: 1.2 µM
Brain
  IC50: 1.3 µM
[3]
  AUC: 1500 ng·h/mL
[19]
  IC50: 0.3 µM
[20]
  IC50: 1.9 µM
[21]
  IC50: 0.69 µM
[22]
  IC50: 0.72 µM
[23]
  IC50: 15.9 µM
Cavia porcellus
  Activity: Non-toxic
[4]
  IC50: 4.4 µM
Plasma
  IC50: 0.98 µM
